In data set [1] the test system is Human immunodeficiency virus 1. Briefly: Antiviral activity against HIV1 isolate with RT V106I, Y181C, F227L, T369I mutation in Hela-JC-53 cells. The data set is classed as functional.
A short description of data set [2]: Cmax in dog at 20 mg/kg, po. It counts as ADME, organism-based, Canis lupus familiaris. Details: dose 20 mg/kg, route oral. The note with it: in vivo.
The nature of data set [3]: Cmax in dog at 10 mg/kg, iv. The data set is classed as ADME, organism-based, Canis lupus familiaris. Set-up: dose 10 mg/kg, route intravenous. The note with it: in vivo.
The nature of data set [4]: AUC in dog at 20 mg/kg, po. The data set is classed as ADME, organism-based, Canis lupus familiaris. Details: dose 20 mg/kg, route oral. The note with it: plasma.
For data set [5], the system named is Human immunodeficiency virus 1. The data set can be described thus: Antiviral activity against HIV1 isolate with RT Y181C mutation in Hela-JC-53 cells. The data set is classed as functional.
Data set [6] concerns Human immunodeficiency virus 1. The data set can be described thus: Antiviral activity against HIV1 NL4-3 with Y188L mutation in Hela-JC53 cells in the presence of 50% human serum after 48 hrs. It counts as functional, organism-based. The note with it: Human immunodeficiency virus 1, NL4-3, Hela-JC53, 48 h. In short, it runs like this: (§1)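 VSV-G-pseudotyped Y188L NL4-3.Luci.R−E− virus (MOI 0.03) infecting HeLa-JC53 cells (1.5 × 10^4) in phenol red-free DMEM with 2% FBS. Serially diluted compound was added, then heat-inactivated human serum at final 0, 5, 10, 20, 30, 40 or 50%. Cultures ran 48 h at 37°C in 5% CO2, read by Bright-Glo luciferase chemiluminescence. EC50 was taken by nonlinear regression.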

The test system of data set [7] is Human immunodeficiency virus 1. Briefly: Antiviral activity against HIV1 NL4-3 with Y188L mutation in Hela-JC53 cells in the presence of 10% human serum after 48 hrs. The note with it: Human immunodeficiency virus 1, NL4-3, Hela-JC53, 48 h. The data set is classed as functional, organism-based. In short, it runs like this: as §1
Data set [8] in a line: Plasma concentration in dog at 10 mg/kg, iv after 12 hrs. It counts as ADME, organism-based, Canis lupus familiaris. Set-up: dose 10 mg/kg, route intravenous.
The subject of data set [9] is Human immunodeficiency virus 1. Briefly: Antiviral activity against HIV1 isolate with RT D123G mutation in Hela-JC-53 cells. It counts as functional.
Data set [10] concerns Human immunodeficiency virus 1. Briefly: Antiviral activity against HIV1 isolate with RT G190S mutation. The data set is classed as functional, organism-based. In short, it runs like this: (§2)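 VSV-G-pseudotyped pNL4-3.Luc.R−E− molecular clones carrying the RT mutations, single-round infection of HeLa-JC53 cells (15,000/well) at MOI 0.03. Compounds serially diluted 1:4 in DMSO then in phenol red-free DMEM with 2% FBS, final DMSO 0.2%. Incubated 48 h at 37°C, 5% CO2. Luciferase read-out by chemiluminescence gives the EC50. Fold change is relative to wt virus, mean of two tests.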

The test system of another data set is Hepatitis C virus. The data set can be described thus: Inhibition of hepatitis C virus replication. The note with it: Hepacivirus hominis. The data set is classed as functional, organism-based.
Data set [11] deals with Human immunodeficiency virus type 1 reverse transcriptase (Human immunodeficiency virus 1, UniProt Q72547). Briefly: Inhibition of HIV1 reverse transcriptase. In short, it runs like this: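 E. coli-expressed HIV-1 RT (1 nM) with 16 μg/ml poly(rA)/oligo(dT)18 and 2 μM α-33P-TTP, 0–100 μM inhibitor. Buffer: 50 mM Tris-HCl pH 7.5, 5 mM MgCl2, 1 mM DTT, 60 μg/ml BSA. Run 1 h at 25°C, then TCA/pyrophosphate precipitation and radioactivity counted. IC50 = 50% inhibition of RT activity.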

For data set [12], the system named is Human immunodeficiency virus 1. Briefly: Antiviral activity against HIV1 isolate with RT V106I mutation. It counts as functional, organism-based. The essentials: as §2
Data set [13] deals with Human immunodeficiency virus 1. The data set can be described thus: Antiviral activity against HIV1 isolate with RT G190A mutation. It counts as functional, organism-based. The essentials:
as §2

The test system of data set [14] is Human immunodeficiency virus 1. Briefly: Antiviral activity against HIV1 isolate with RT K103N-F227L mutation. The data set is classed as functional, organism-based. The essentials: as §2
The subject of data set [15] is Human immunodeficiency virus 1. The data set can be described thus: Antiviral activity against HIV1 NL4-3 with Y188L mutation in Hela-JC53 cells in the presence of 5% human serum after 48 hrs. The data set is classed as functional, organism-based. The note with it: Human immunodeficiency virus 1, NL4-3, Hela-JC53, 48 h. In short, it runs like this: as §1
Data set [16] relates to Human immunodeficiency virus 1. Briefly: Antiviral activity against HIV1 isolate with RT 101R, 103N, 181C, 190A mutation relative to wild type. It counts as functional.

Calls of active or inactive are those of the source. The rule behind the calls is not given here.

Two compounds from ChEMBL document CHEMBL1142195, “A novel nonnucleoside analogue that inhibits human immunodeficiency virus type 1 isolates resistant to current nonnucleoside reverse transcriptase inhibitors” (Antimicrob Agents Chemother, 2007) can be followed below.

As usually defined, the Cmax is the highest concentration seen after dosing. By AUC is commonly meant concentration integrated over time. A low value points to low exposure. By EC50 is commonly meant the concentration needed to bring the measured effect to its halfway point. Usually IC50 stands for the concentration at which inhibition is half-maximal. A low value points to higher potency.

`NS(=O)(=O)c1ccc(NC(=O)CSc2nnc(Br)n2-c2ccc(C3CC3)c3ccccc23)c(Cl)c1`: the Fold change was 111.9 in data set [1], 1.9 in data set [5] and 1 in data set [9]. Moreover, the Cmax in data set [2] amounted to 1980 ng/mL; in data set [3], 4420 ng/mL. This compound also had an AUC in data set [4] of 19600 ng·h/mL. In addition, the EC50 worked out at 79.9 nM in [6]; 20.7 nM in data set [7]; 0.23 nM in data set [10]; 0.09 nM in [12]; 0.19 nM in data set [13]; 0.08 nM in [14]. For the same compound, the EC50 in data set [15] was 13.7 nM. This compound showed a concentration at 12 h in [8] of 283 ng/mL. The outcome in the data set on Hepatitis C virus was inactive. This compound had an IC50 in [11] of 4 nM.

With `Cc1ccnc2c1NC(=O)c1cccnc1N2C1CC1` [NEVIRAPINE], the Fold change in data set [16] is reported as greater than 100.
